Screens from PubChem.
In the library only some 2% were active in any assay of this set; here they are far more common.
ARFGAP1 inh – inhibitors of rat ARFGAP1. inhibition, % at 16.5 µM. Arfgap1-stimulated ARF1 GTP hydrolysis, GDP FP detection. actives 0.26% (n = 360,000). AID 651572. Q62848;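 active means inhibition above a per-plate limit, mean inhibition of low control wells plus 3 SD, cut at about 25% in these data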;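 further: 0% = DMSO wells with enzyme and 100% = wells lacking Arfgap1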
Target sequence (Q62848 1-136 limits assumed): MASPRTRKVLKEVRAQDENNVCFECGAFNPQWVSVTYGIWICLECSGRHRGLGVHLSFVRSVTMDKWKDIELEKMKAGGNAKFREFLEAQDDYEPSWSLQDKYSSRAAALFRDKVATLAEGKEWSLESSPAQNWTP
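Assay system: purified rat His6-Arfgap1 residues 1-136 (GAP domain); Reagent: human Δ17 ARF1 bound to GTP; Dosing: 16.5 µM single point, 1.26% DMSO; Times: GTP hydrolysis reaction 2 h at 25 °C; Signal: FP, GDP Alexa 633 tracer displaced from anti-GDP antibody, 620/688 nm; Measure: % inhibition from polarization.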
TDP2 inh – blocks human TDP2 phosphodiesterase activity. O95551. recombinant TDP2, T5PNP hydrolysis, p-nitrophenol absorbance 415 nm. inhibition, % at 12.8 µM. actives 0.34% (n = 370,000);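 active means inhibition above the mean of all tested compounds plus 3 SD, set per campaign, cut at about 25% in these data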;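 further: 0% = DMSO with enzyme and 100% = buffer with substrate but no TDP2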
Target sequence (O95551 whole entry, looked up): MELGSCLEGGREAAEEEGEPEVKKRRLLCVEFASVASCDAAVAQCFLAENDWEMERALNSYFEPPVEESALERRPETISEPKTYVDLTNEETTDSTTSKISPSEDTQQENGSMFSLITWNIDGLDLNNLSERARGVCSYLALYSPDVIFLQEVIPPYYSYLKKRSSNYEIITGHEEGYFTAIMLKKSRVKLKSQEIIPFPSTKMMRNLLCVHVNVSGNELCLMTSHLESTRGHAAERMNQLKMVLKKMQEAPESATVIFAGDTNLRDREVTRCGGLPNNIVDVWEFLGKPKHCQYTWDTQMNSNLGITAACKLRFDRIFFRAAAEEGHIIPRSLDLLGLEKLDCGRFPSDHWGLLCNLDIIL
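Material: recombinant human TDP2; quantity: TDP2 enzyme at 120 nM final; medium: Tris-HCl pH 7.5 with MgCl2; compound: single concentration, 12.8 µM nominal, with 1% DMSO; incubation: 2 h enzyme incubation at 37 °C; signal: epi absorbance; measure: percent inhibition; benchmarks: high control without enzyme, low control DMSO plus TDP2; repeats: singlicate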
MBD2 DNA inh – MBD2-methylated oligo binding inhibition. Q9UBB5. TR-FRET, MBD2 binding to methylated oligonucleotide. inhibition, % at 4.4 µM. actives 0.31% (n = 370,000). AID 686964; in the data active means inhibition above about 13%
LEDGF integ inh – blocks HIV-1 LEDGF/p75-dependent DNA integration; TR-FRET IN-LEDGF/p75 DNA integration, Eu/Cy5; inhibition, % at 3.7 µM; actives 0.64% (n = 370,000); AID 743269;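 active means inhibition above the screen-wide mean plus 3 SD, cut at about 13% in these data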;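 further: signal is the Cy5 over europium emission ratio at 671 and 618 nm; 0% = plate median of compound wells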
UHRF1 binding – blocks human UHRF1 binding to methylated DNA. UHRF1 binding to methylated oligo, TR-FRET. inhibition, % at 4.4 µM. actives 0.75% (n = 370,000). AID 687016; in the data active means inhibition above about 21%;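 further: UHRF1 SRA domain binding a hemimethylated CpG hairpin DNA probe; 0% = median of test compound wells and 100% = reference inhibitor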
ASAP1 GAP inh – ASAP1 ArfGAP inhibition | ASAP1-stimulated ARF1 GTP hydrolysis, GDP FP detection | AID 624377 | actives 0.19% (n = 360,000) | Q9ULH1 | inhibition, % at 16.5 µM; in the data active means inhibition above about 25%;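 further: 0% = vehicle with enzyme and substrate and 100% = no enzyme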
* = called active by the depositor.

CCCCCCn1cc(CN2CC(N3CCN(C)CC3)CS2(=O)=O)nn1 (centres undefined) was read as ARFGAP1 inh -4.4, TDP2 inh 7.2, MBD2 DNA inh 12.2, LEDGF integ inh -1.1, UHRF1 binding 17.4 and ASAP1 GAP inh 2.1.
Screening CCC[C@H]1[C@@H](NCc2ccccc2)CC[C@@]23CCCN2C(=O)CCC[C@@H]13 returned TDP2 inh -6.0, MBD2 DNA inh -6.5, LEDGF integ inh 5.3 and UHRF1 binding 1.2.
CCOC(=O)c1c(C)[nH]c(C(=O)N(C)CC(=O)Nc2ccc(OC)cc2)c1C was read as ARFGAP1 inh -7.8, TDP2 inh -4.0, MBD2 DNA inh 0.3, LEDGF integ inh -5.0, UHRF1 binding 20.9* and ASAP1 GAP inh 3.5.
COc1ccc(S[C@]2(C(=O)N3CCN(c4ncccn4)CC3)CC(=O)N(c3ccc(Cl)cc3)[C@@H]2c2ccc(OC)cc2)cc1 was read as TDP2 inh -5.2, MBD2 DNA inh 0.5, LEDGF integ inh -1.4 and UHRF1 binding -0.8.
`COc1ccc(CNC(=O)C2CCN(c3nnc(N4CCCC4=O)s3)CC2)cc1` gave ARFGAP1 inh 2.8, TDP2 inh -4.0, MBD2 DNA inh 2.5, LEDGF integ inh 3.1, UHRF1 binding 22.3* and ASAP1 GAP inh 5.2.
O=C(CCCCCN1C(=O)C2C3C=CC(C3)C2C1=O)N1CCN(c2ncccn2)CC1 (centres undefined) was read as TDP2 inh 0.5, MBD2 DNA inh 8.4, LEDGF integ inh -4.3 and UHRF1 binding -0.2.
For Cc1ccc(C)c2[nH]c(=O)c(CN(Cc3nnnn3C3CCCCC3)CC3CCCO3)cc12 (centres undefined) the results were ARFGAP1 inh -9.0, TDP2 inh 2.2, MBD2 DNA inh 0.6, LEDGF integ inh 2.1, UHRF1 binding -1.6 and ASAP1 GAP inh 5.1.
Screening COc1cc(C(F)(F)F)nc2ccc(C#CCOC(=O)Nc3ccccc3)cc12 returned ARFGAP1 inh 0.7, TDP2 inh 2.8, MBD2 DNA inh 5.2, LEDGF integ inh -1.2, UHRF1 binding 21.1* and ASAP1 GAP inh 17.6.
CCOC(=O)c1ccc(NC(=O)CCC(=O)NCc2ccco2)cc1 was read as ARFGAP1 inh -3.1, TDP2 inh -8.5, MBD2 DNA inh 5.3, LEDGF integ inh 1.1, UHRF1 binding 2.9 and ASAP1 GAP inh 4.8.
`COCCN(C(=O)CN1CCc2ccccc21)c1c(N)n(Cc2ccccc2)c(=O)[nH]c1=O` gave ARFGAP1 inh 18.4, TDP2 inh -0.9, MBD2 DNA inh -0.4, LEDGF integ inh -1.9, UHRF1 binding 41.2* and ASAP1 GAP inh -6.3.
Screening COc1cccc(C#Cc2cnc3c(c2)C(=O)N([C@@H](C)CO)C[C@H](C)[C@H](CN(C)C(=O)C2CCC2)O3)c1 returned ARFGAP1 inh -8.1, TDP2 inh 4.5, MBD2 DNA inh 9.5, LEDGF integ inh -9.8, UHRF1 binding 21.8* and ASAP1 GAP inh 4.3.
COCCOC(=O)c1[nH]c2c(c1C)C(=O)CC(c1ccco1)C2 (centres undefined) was read as ARFGAP1 inh -4.1, TDP2 inh 7.7, MBD2 DNA inh 13.1, LEDGF integ inh 16.4*, UHRF1 binding 33.4* and ASAP1 GAP inh 9.2.
CCOC(=O)C(=O)Nc1cc(C)on1 was read as ARFGAP1 inh 4.0, TDP2 inh 45.5*, MBD2 DNA inh 6.7, LEDGF integ inh 7.9, UHRF1 binding 22.2* and ASAP1 GAP inh -4.0.
For COc1cc(/C=C2\CC/C(=C\c3cc(OC)c(O)c(OC)c3)C2=O)cc(OC)c1O the results were ARFGAP1 inh 15.9, TDP2 inh 4.8, MBD2 DNA inh 1.0, LEDGF integ inh 33.5*, UHRF1 binding -2.8 and ASAP1 GAP inh 17.9.
For S=C(c1ccccc1)N1CCN(c2ccccc2)CC1 the results were ARFGAP1 inh 0.5, TDP2 inh -3.6, MBD2 DNA inh -1.5, LEDGF integ inh -2.7, UHRF1 binding -0.7 and ASAP1 GAP inh -5.1.
`CC(C)C(=O)Nc1cccc(N2CCN(CCCN3C(=O)C4CCCCN4C3=O)CC2)c1` (centres undefined) gave ARFGAP1 inh 16.1, TDP2 inh -3.1, MBD2 DNA inh 4.8, LEDGF integ inh 2.0, UHRF1 binding 22.6* and ASAP1 GAP inh 10.8.
COc1ccc(S(=O)(=O)n2ccnc2)c2cccnc12 was read as ARFGAP1 inh -4.9, TDP2 inh -6.6, MBD2 DNA inh -3.4, LEDGF integ inh 1.3, UHRF1 binding 22.1* and ASAP1 GAP inh 1.5.
For COc1ccccc1NC(=O)N1CCN(c2ccc3nncn3n2)CC1 the results were ARFGAP1 inh 6.7, TDP2 inh -10.3, MBD2 DNA inh 7.0, LEDGF integ inh 1.4, UHRF1 binding 24.0* and ASAP1 GAP inh -6.3.
For Cc1ccc(S(=O)(=O)NC2CCCCC2)cc1C(=O)N1CCC(C(N)=O)CC1 the results were ARFGAP1 inh -1.9, TDP2 inh -1.0, MBD2 DNA inh -0.4, LEDGF integ inh 0.8, UHRF1 binding 67.2* and ASAP1 GAP inh 3.6.
For CC1NC(=O)NC1CCCCCC(=O)NCCc1ccccc1 (centres undefined) the results were ARFGAP1 inh 5.8, TDP2 inh 7.1, MBD2 DNA inh -1.0, LEDGF integ inh 78.2*, UHRF1 binding 2.3 and ASAP1 GAP inh -1.3.
`Cc1cccc(NC(=O)Nc2ccccc2C(=O)N2CCCC2)c1` gave TDP2 inh 7.3, MBD2 DNA inh 1.2, LEDGF integ inh 1.5 and UHRF1 binding -0.5.
For CCOC(=O)[C@]12CCCC=C1N(Cc1ccc(OC)cc1)C(=O)[C@@H]2CC(=O)NCc1ccc(OC)c(OC)c1 the results were TDP2 inh -6.4, MBD2 DNA inh -0.1, LEDGF integ inh -0.7 and UHRF1 binding 1.8.
CN(C)c1ccc(NC(=O)c2cn(-c3ccccc3)nc2-c2cccs2)cc1 was read as ARFGAP1 inh 12.7, TDP2 inh -4.7, MBD2 DNA inh 0.2, LEDGF integ inh -3.3, UHRF1 binding 0.0 and ASAP1 GAP inh 5.7.
Screening CCOC(=O)C1=NOC(C(=O)NCCO)(C(=O)C2CC2)C1 (centres undefined) returned TDP2 inh -4.7, MBD2 DNA inh 6.9, LEDGF integ inh 6.8 and UHRF1 binding 0.9.
Screening CCC(=O)Nc1nnc(S(=O)(=O)N(C)Cc2ccco2)s1 returned ARFGAP1 inh 2.5, TDP2 inh -1.2, MBD2 DNA inh -2.6, LEDGF integ inh -1.2, UHRF1 binding 21.2* and ASAP1 GAP inh 11.7.
Screening Cc1cccc(NC(=O)NCCCN2CCN(c3ccc(F)cc3)CC2)c1 returned TDP2 inh 1.1, MBD2 DNA inh -0.6, LEDGF integ inh 4.2 and UHRF1 binding -0.6.
